Assay results from PubChem BioAssay AID651654 (Broad Institute, 2012).
Where “and” joins values, the source holds several entries; their conditions need not be identical. Equal values may be shown once. The whole screen tested about 360,000 compounds, of which about 740 (0.21%) were called active.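 The calls were made as follows: active = mean lysis activity across replicates of at least 80%, whatever share of replicates individually reach that level; inactive = mean lysis activity below 80%.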 The full list was thinned out, with actives kept by preference. Some compounds were tested as several samples or in several runs, with calls that do not always agree.

assay: Cryptococcus neoformans cell lysis inducers, primary screen, AK release luminescence, single concentration (AID 651654); conditions: C. neoformans lysis, adenylate kinase release luminescence, 4 h; at 15 µM; stronger effect = higher value
In short: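 Test system: log-phase Cryptococcus neoformans yeast cells. Input: 5 × 10^6 yeast cells/mL. Medium: fresh YPD growth medium. Doses: single dose. Incubation: static 4 h at 37 °C with compound, 1 h detection. Measured by: luminescent adenylate kinase detection reagent. Read-out: signal increase indicating cell lysis. Benchmarks: Clomiphene.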

| Compound | lysis activity |
| --- | --- |
| O=C(Cc1ccccc1)N1CCCCN2[C@H](C1)[C@H](c1ccc(C#CC3(O)CCCC3)cc1)[C@@H]2CO | -1.31% (inactive) |
| C[C@H](CO)N1C[C@H](C)[C@H](CN(C)C(=O)Oc2ccc3ccccc3c2)OCc2cnnn2CCCC1=O | -8.92% (inactive) |
| COc1cccc(C(c2nnnn2-c2ccc3c(c2)OCCO3)N2CCC3(CC2)C(=O)NCN3c2ccccc2)c1OC (stereo not given) | -24.5% (inactive) |
| C[C@H]1CN([C@@H](C)CO)C(=O)CCCn2nncc2CO[C@H]1CN(C)C(=O)Oc1cccc2ccccc12 | 5.65% (inactive) and 82.4% (active) and -0.095% (inactive) |
| C[C@H]1CN([C@@H](C)CO)C(=O)CCCn2nncc2CO[C@H]1CN(C)C(=O)Oc1ccccc1 | -2.79% (inactive) and -0.658% (inactive) and 0.85% (inactive) |
